Measurements taken from ChEMBL document CHEMBL3875149, “New piperidine-hydrazone derivatives: Synthesis, biological evaluations and molecular docking studies as AChE and BChE inhibitors” (Eur J Med Chem, 2016).

Legend:
[1] = Antioxidant activity assessed as cupric reducing capacity after 1 hr by spectrophotometric analysis; type: functional
[2] = Antioxidant activity assessed as DPPH free radical scavenging activity after 2 hrs by spectrophotometric analysis; type: functional
Outline: (§1)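 Spectrophotometric radical-scavenging or β-carotene bleaching test, with DMSO as negative control and BHT and α-tocopherol as positive controls. The value is reported as IC50 in µM.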

[3] = Antioxidant activity assessed as inhibition of beta carotene/ linoleic acid peroxidation after 120 mins by spectrophotometric analysis; type: functional; outline: as §1
[4] = Antioxidant activity assessed as ABTS radical scavenging activity by spectrophotometric analysis; type: functional; outline: as §1
[5] = Cytotoxicity against human BJ cells assessed as decrease in cell viability after 24 hrs by MTT assay; type: toxicity, cell-based
Outline: (§2)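 A549 cells were kept in RPMI and BJ fibroblasts in EMEM, each with 10% FBS and 1% penicillin/streptomycin at 37℃ and 5% CO2. MTT was added at 0.5 mg/mL final for 3 h, formazan was dissolved in DMSO and read at 540 nm. Survival is expressed as % of the 0.1% DMSO control, and IC50 was derived from it.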

[6] = molecular target: Cholinesterase (Equus caballus, UniProt P81908); assay: Inhibition of horse serum butyrylcholinesterase by Ellman's method
Outline: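 Spectrophotometric Ellman assay using horse serum BChE, run alongside a parallel electric eel AChE assay. Inhibition reported as IC50 in µM.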

[7] = Cytotoxicity against human A549 cells assessed as decrease in cell viability after 24 hrs by MTT assay; type: functional, cell-based; settings: A549, 24 h; outline: as §2
[8] = molecular target: Acetylcholinesterase (Electrophorus electricus, UniProt O42275); assay: Inhibition of electric eel acetylcholinesterase using acetylthiocholine iodide as substrate by Ellman's method
Acetylcholinesterase, sequence (O42275 whole entry): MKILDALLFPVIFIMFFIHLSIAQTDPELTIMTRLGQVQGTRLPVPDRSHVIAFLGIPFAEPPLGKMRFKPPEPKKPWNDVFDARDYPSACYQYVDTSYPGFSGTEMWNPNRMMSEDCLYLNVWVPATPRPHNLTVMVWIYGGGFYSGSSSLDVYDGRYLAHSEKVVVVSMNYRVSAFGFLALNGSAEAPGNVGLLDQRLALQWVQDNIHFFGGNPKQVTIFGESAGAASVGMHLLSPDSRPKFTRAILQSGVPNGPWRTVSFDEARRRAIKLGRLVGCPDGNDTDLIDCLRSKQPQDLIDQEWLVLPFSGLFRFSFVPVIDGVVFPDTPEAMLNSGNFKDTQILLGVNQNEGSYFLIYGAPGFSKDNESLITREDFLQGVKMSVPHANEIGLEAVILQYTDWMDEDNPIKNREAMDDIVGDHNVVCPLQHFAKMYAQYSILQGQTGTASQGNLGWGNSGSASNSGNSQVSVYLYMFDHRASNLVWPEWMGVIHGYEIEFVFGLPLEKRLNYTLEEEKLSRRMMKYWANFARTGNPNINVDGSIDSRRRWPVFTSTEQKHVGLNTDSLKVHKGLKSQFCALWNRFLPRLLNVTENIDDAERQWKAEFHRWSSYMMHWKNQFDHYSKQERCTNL

Cholinesterase, sequence (P81908 whole entry): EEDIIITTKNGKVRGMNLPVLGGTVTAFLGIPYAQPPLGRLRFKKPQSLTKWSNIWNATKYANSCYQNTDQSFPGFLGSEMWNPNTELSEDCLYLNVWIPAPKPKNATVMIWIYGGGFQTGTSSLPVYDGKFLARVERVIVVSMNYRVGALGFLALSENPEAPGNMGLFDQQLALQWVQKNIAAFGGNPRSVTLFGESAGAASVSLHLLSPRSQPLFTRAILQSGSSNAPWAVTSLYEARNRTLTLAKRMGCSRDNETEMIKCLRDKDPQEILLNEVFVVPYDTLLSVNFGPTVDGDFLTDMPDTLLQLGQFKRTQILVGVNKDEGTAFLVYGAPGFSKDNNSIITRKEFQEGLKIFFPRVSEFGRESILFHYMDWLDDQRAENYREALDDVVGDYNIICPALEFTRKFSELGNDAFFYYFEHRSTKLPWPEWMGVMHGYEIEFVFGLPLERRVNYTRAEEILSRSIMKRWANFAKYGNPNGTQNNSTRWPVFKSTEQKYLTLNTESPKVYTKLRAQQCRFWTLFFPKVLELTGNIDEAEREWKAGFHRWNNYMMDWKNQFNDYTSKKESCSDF

| Structure (SMILES) | A0.5 [1] [µM] | IC50 [2] [µM] | IC50 [3] [µM] | IC50 [4] [µM] | IC50 at 24 h [5] [µM] | IC50 [6] [µM] | IC50 [7] [µM] | IC50 [8] [µM] |
| --- | --- | --- | --- | --- | --- | --- | --- | --- |
| COc1ccc(C(=O)NN=C2CC(c3ccccc3)NC(c3ccccc3)C2)cc1 (configuration not stated) | 77.7 | 75.8 | 34.5 | 27.9 | > 400 | 110 | > 400 | 92.2 |
| O=[N+]([O-])c1ccc(NN=C2CC(c3ccccc3)NC(c3ccccc3)C2)c([N+](=O)[O-])c1 (configuration not stated) | 29.2 | 20 | 28.2 | 19.2 | > 400 | – | > 400 | – |
| O=C(NN=C1CC(c2ccccc2)NC(c2ccccc2)C1)c1ccc(Cl)cc1 (configuration not stated) | 49.8 | 96.7 | 43.6 | 67.9 | > 400 | 35.3 | > 400 | 41.2 |
| O=C(NN=C1CC(c2ccccc2)NC(c2ccccc2)C1)c1ccc(C(F)(F)F)cc1 (configuration not stated) | 92.1 | 65 | 55.3 | 153 | > 400 | 99.1 | > 400 | 84.4 |
| CCOC(=O)N1CCC(=NNC(=O)c2ccc(C(F)(F)F)cc2)CC1 | 51.4 | 33.8 | 49.3 | 23.5 | > 400 | 91.6 | – | 136 |
| Cc1ccc(C(=O)NN=C2CC(c3ccccc3)NC(c3ccccc3)C2)cc1 (configuration not stated) | 50.6 | 53.3 | 69 | 64.1 | > 400 | 50.1 | > 400 | 74.9 |
| O=C(NN=C1CC(c2ccccc2)NC(c2ccccc2)C1)c1ccc([N+](=O)[O-])cc1 (configuration not stated) | 17.8 | 88.1 | 45.2 | 170 | > 400 | 86.8 | > 400 | 63.9 |
| Cc1cc(C(C)(C)C)c(O)c(C(C)(C)C)c1 [BUTYLATED HYDROXYTOLUENE] | 3.8 | 55 | 2.34 | 2.91 | – | – | – | – |
| CCOC(=O)N1CCC(=NNC(=O)c2ccc(OC)cc2)CC1 | 36.9 | 85.4 | – | 38.3 | – | 82.2 | > 400 | 101 |
| O=C(NN=C1CC(c2ccccc2)NC(c2ccccc2)C1)c1ccccc1 (configuration not stated) | 45.4 | 42 | 41.9 | 238 | > 400 | 66 | > 400 | 99.7 |
| CCOC(=O)N1CCC(=NNC(=O)c2ccc(C)cc2)CC1 | 11.1 | 75.5 | 52.5 | 28.1 | > 400 | 76.9 | > 400 | 94.8 |
| CCOC(=O)N1CCC(=NNC(=O)c2ccc(C(F)(F)F)cc2F)CC1 | 27.3 | 86 | 77.4 | 59.5 | > 400 | 95.1 | > 400 | 123 |
| O=C(NN=C1CC(c2ccccc2)NC(c2ccccc2)C1)c1ccc(C(F)(F)F)cc1F (configuration not stated) | 85.2 | 70.2 | 41.1 | 63.5 | > 400 | 117 | > 400 | 90.1 |
| CCOC(=O)N1CCC(=NNC(=O)c2ccc(F)cc2C(F)(F)F)CC1 | 25.6 | 86.8 | 68.2 | 41.9 | > 400 | 99.6 | > 400 | 124 |
| CCOC(=O)N1CCC(=NNC(=O)c2ccc([N+](=O)[O-])cc2)CC1 | 13.3 | 51.7 | 40.2 | 10.9 | > 400 | 156 | > 400 | 125 |
| Cc1c(C)c2c(c(C)c1O)CC[C@@](C)(CCC[C@H](C)CCC[C@H](C)CCCC(C)C)O2 [ALPHA-TOCOPHEROL] | 40.5 | 12.3 | 4.5 | 4.87 | – | – | – | – |
| CCOC(=O)N1CCC(=NNC(=O)c2ccc(F)cc2)CC1 | 4.16 | 74.8 | 65.5 | 39.2 | > 400 | 113 | > 400 | 128 |
| CCOC(=O)N1CCC(=NNC(=O)c2ccc(Cl)cc2)CC1 | 23.5 | 59 | 72.3 | 63.9 | > 400 | 69.5 | > 400 | 81.8 |
| O=C(NN=C1CC(c2ccccc2)NC(c2ccccc2)C1)c1ccc(F)cc1C(F)(F)F (configuration not stated) | 88.2 | 88.3 | 115 | 88.5 | > 400 | 52.4 | > 400 | 49.5 |
| O=C(NN=C1CC(c2ccccc2)NC(c2ccccc2)C1)c1ccc(F)cc1 (configuration not stated) | 59.6 | 66 | 56.6 | 83.7 | > 400 | 72.8 | > 400 | 91.1 |
